Key:
Assay type in all cases: cell-based
[1] = target: T1, Estrogen receptor (Homo sapiens) (UniProt P03372); test: Activation of human estrogen receptor alpha expressed in HEK293 cells at 10 uM by beta-galactosidase reporter gene assay relative to 3,17 beta-estradiol
T1 sequence (whole entry): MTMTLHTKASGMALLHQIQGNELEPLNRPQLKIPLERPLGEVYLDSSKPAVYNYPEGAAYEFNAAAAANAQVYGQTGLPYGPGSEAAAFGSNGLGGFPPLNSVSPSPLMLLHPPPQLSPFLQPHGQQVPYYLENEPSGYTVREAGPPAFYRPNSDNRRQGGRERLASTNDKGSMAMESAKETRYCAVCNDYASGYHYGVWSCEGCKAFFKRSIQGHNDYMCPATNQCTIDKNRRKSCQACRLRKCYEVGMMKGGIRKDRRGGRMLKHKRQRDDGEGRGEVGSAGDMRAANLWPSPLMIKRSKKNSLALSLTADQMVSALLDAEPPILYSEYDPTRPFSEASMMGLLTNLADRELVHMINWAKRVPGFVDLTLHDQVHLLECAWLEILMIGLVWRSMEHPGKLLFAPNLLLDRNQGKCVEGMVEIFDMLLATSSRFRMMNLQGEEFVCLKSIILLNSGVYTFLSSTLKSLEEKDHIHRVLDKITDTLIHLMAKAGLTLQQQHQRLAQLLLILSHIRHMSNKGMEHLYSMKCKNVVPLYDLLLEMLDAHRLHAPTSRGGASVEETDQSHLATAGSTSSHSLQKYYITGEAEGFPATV
Procedure, shortened: (§1)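 HEK293 cells seeded a day ahead in phenol-free DMEM with 5% delipidated FBS. Calcium phosphate transfection for 4 h with 5 ng ERα or ERβ expression vector, 75 ng pERE2TATA-LUC reporter and 20 ng pCMVβ control. Test compound at 10 µM (vehicle 0.1% v/v) for 24 h. Luciferase normalized to β-galactosidase. Activity = 100% × (test − vehicle)/(10 nM E2 − vehicle). Mean of ≥3 independent transfections.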

[2] = target: Estrogen receptor beta (Homo sapiens) (UniProt Q92731); test: Activation of human estrogen receptor beta expressed in HEK293 cells at 10 uM in presence of ICI-182781 beta-galactosidase reporter gene assay relative to control
Sequence of Estrogen receptor beta (Homo sapiens) (Q92731 whole entry): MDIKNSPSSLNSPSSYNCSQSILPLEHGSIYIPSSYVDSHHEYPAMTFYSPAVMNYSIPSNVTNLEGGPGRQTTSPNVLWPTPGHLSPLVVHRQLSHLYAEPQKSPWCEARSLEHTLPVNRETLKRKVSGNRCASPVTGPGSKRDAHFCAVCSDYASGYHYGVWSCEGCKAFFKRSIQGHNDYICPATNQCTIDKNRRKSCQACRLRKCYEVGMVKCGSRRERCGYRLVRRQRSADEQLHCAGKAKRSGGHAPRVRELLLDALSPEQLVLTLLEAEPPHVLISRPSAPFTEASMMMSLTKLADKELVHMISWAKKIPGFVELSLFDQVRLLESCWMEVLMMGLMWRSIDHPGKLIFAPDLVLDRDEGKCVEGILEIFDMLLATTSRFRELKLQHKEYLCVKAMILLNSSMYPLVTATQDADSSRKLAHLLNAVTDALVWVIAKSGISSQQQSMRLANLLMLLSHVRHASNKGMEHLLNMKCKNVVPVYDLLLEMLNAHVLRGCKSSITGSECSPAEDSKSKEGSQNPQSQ
Procedure, shortened: (§2)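 Antagonism format: transfection as for the agonist assay (ERα or ERβ vector, ERE2-TATA-LUC, pCMVβ; 4 h). Medium then contained 10 µM compound plus 1000 nM ICI-182,780 or vehicle for 24 h. β-Gal-normalized luciferase given as fold activation relative to vehicle. Means ± SEM of ≥3 independent transfections.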

[3] = target: T1, Estrogen receptor (Homo sapiens); test: Activation of human estrogen receptor alpha expressed in HEK293 cells at 10 uM beta-galactosidase reporter gene assay relative to control
Procedure, shortened: (§3)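 Luciferase reporter in transiently transfected HEK293 cells. Cells received 5 ng ERα or ERβ vector, ERE2-TATA luciferase reporter and pCMVβ by calcium phosphate for 4 h. Compound at 10 µM for 24 h in phenol-free medium with delipidated serum. β-Gal-normalized luciferase expressed as fold activation over vehicle (0.1% v/v). Means ± SEM of ≥3 transfections.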

[4] = target: Estrogen receptor beta (Homo sapiens) (UniProt Q92731); test: Activation of human estrogen receptor beta expressed in HEK293 cells at 10 uM beta-galactosidase reporter gene assay relative to 3,17-beta-estradiol; procedure, shortened: as §1
[5] = target: Estrogen receptor beta (Homo sapiens) (UniProt Q92731); test: Activation of human estrogen receptor beta expressed in HEK293 cells at 10 uM beta-galactosidase reporter gene assay relative to control; procedure, shortened: as §3
[6] = target: T1, Estrogen receptor (Homo sapiens); test: Activation of human estrogen receptor alpha expressed in HEK293 cells at 10 uM in presence of ICI-182780 beta-galactosidase reporter gene assay relative to control; procedure, shortened: as §2

## COC(CC(=O)Cc1ccccc1)Cc1ccc2ccccc2c1 (racemic)
[1]
  Activity: 48.1%
[2]
  Activity: 0.7
[3]
  Activity: 22.9
[4]
  Activity: 4.7%
[5]
  Activity: 4.2
[6]
  Activity: 1.6

Source: ChEMBL document CHEMBL1150775, “Synthesis and evaluation of estrogen agonism of diaryl 4,5-dihydroisoxazoles, 3-hydroxyketones, 3-methoxyketones, and 1,3-diketones: a compound set forming a 4D molecular library” (J Med Chem, 2008)
